Results: ChEMBL document CHEMBL3421570, “Combinatorial Libraries As a Tool for the Discovery of Novel, Broad-Spectrum Antibacterial Agents Targeting the ESKAPE Pathogens” (J Med Chem, 2015)
Converted amounts (≈) assume the structure as drawn. The source made the active and inactive calls. No cut-off for these calls is given here.

Tests used:
Klebsiella pneumoniae [1] = experiment: Antibiofilm activity against Klebsiella pneumoniae incubated for 24 hrs followed by biofilm resuspension in PBS and measured after 24 hrs; assay type: functional
In short: (§1)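 Biofilms grown 24 h in 96-well plates from overnight cultures standardized to OD600 0.5 in fresh medium (human serum only for S. aureus; TSB for Gram-positives, LB for Gram-negatives). Medium then replaced with fresh medium containing a concentration range above and below MIC, 37°C overnight. After 24 h biofilm resuspended in PBS, serially diluted, plated in duplicate, CFU counted after 24 h at 37°C. Activity relative to untreated; three technical replicates; MBEC50 reported.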

Staphylococcus aureus [2] = experiment: Antimicrobial activity against Staphylococcus aureus USA300 strain FPR3757 infected in mouse model of lethal peritonitis assessed as mouse survival at 2 uM, im dosed 1 hr post infection and measured after 5 days post infection; assay type: functional, organism-based
In short: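 Mice, six per group, infected i.p. with 1 × 10^8 CFU ml−1 S. aureus USA300 FPR3757 in PBS with 5% mucin. Compound given i.m. at 2 μM 1 h later; vehicle 45% w/v (2-hydroxypropyl)-β-cyclodextrin in water i.v.; vancomycin i.v. as control. Monitored twice daily for 5 days, pre-moribund animals euthanized. Survival compared by log-rank test.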

[3] = Induction of hemolysis in human RBC at 10 uM incubated for 15 mins; assay type: cell-based, Erythrocyte; conditions: red blood cells, read-out: Activity
In short: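 Human RBCs from whole blood, resuspended 20% v/v in HA buffer (NaCl, CaCl2), compound 10 μM, 15 min at 37°C. Centrifuged 5,500 g for 1 min, supernatant OD543 read. Percent hemolysis against DMF vehicle (0%) and 1.0% Triton X-100 (100%); triplicate.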

Klebsiella pneumoniae [4] = experiment: Antimicrobial activity against Klebsiella pneumoniae assessed as inhibition of microbial growth at 45 uM after 24 hrs; assay type: functional, organism-based
In short: (§2)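 Broth microdilution single-concentration read: overnight cultures diluted 1:1000, compound in DMF (≤2.0%) added, 37°C for 24 h, growth inhibition scored visually by lack of turbidity; triplicate. Gram-positives grown in TSB, Gram-negatives in LB.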

Staphylococcus aureus [5] = experiment: Bactericidal activity against methicillin-resistant Staphylococcus aureus at MIC measured after drug wash out after 120 mins by time kill assay; assay type: functional
In short: (§3)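 MRSA from stationary phase was regrown 3 h in TSB and seeded at OD600 0.5. […] After 120 min, cells were centrifuged and washed, serially diluted and plated for CFU. Percent recovery is relative to no-drug controls.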

[6] = Cytotoxicity against human A549 cells assessed as cell viability recovery at 225 uM after 48 hrs by MTT assay; assay type: cell-based; conditions: read-out: Activity
In short: (§4)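 A549 cells grown in F-12K with L-glutamine, 10% FBS, 1% penicillin-streptomycin, seeded at 1.0 × 10^5 ml−1, allowed to adhere 24 h (37°C, 5% CO2), then exposed to compound in 45% w/v (2-hydroxypropyl)-β-cyclodextrin vehicle for 48 h. MTT 4 h, formazan solubilized in DMSO, absorbance 540 nm. Percent recovery versus vehicle-only; IC50 derived; at least three independent experiments.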

Staphylococcus aureus [7] = experiment: Bactericidal activity against Staphylococcus aureus after 24 hrs; assay type: functional
[8] = Selectivity index, ratio of IC50 for human A549 cells to MIC for Enterococcus faecium
Enterobacter cloacae [9] = experiment: Induction of spontaneous mutation in Enterobacter cloacae at 2 to 10 MIC; assay type: functional, organism-based
Staphylococcus aureus [10] = experiment: Bactericidal activity against methicillin-resistant Staphylococcus aureus assessed as cell survival recovery at MIC measured after drug wash out after 120 mins by time kill assay; assay type: functional; in short: as §3
Pseudomonas aeruginosa [11] = experiment: Antimicrobial activity against Pseudomonas aeruginosa isolate 1414 assessed as inhibition of microbial growth in presence of 100 uM efflux pump inhibitor reserpine after 24 hrs; assay type: functional, organism-based
Pseudomonas aeruginosa [12] = experiment: Antimicrobial activity against Pseudomonas aeruginosa assessed as inhibition of microbial growth at 45 uM after 24 hrs; assay type: functional, organism-based; in short: as §2
Acinetobacter baumannii [13] = experiment: Antimicrobial activity against Acinetobacter baumannii assessed as inhibition of microbial growth at 45 uM after 24 hrs; assay type: functional, organism-based; in short: as §2
Klebsiella pneumoniae [14] = experiment: Bactericidal activity against Klebsiella pneumoniae after 24 hrs; assay type: functional
Enterococcus faecium [15] = experiment: Antibiofilm activity against Enterococcus faecium incubated for 24 hrs followed by biofilm resuspension in PBS and measured after 24 hrs; assay type: functional; in short: as §1
[16] = Selectivity index, ratio of IC50 for human A549 cells to MIC for Klebsiella pneumoniae
Enterobacter cloacae [17] = experiment: Bactericidal activity against Enterobacter cloacae after 24 hrs; assay type: functional
[18] = Selectivity index, ratio of IC50 for human A549 cells to MIC for Staphylococcus aureus
Acinetobacter baumannii [19] = experiment: Ratio of MIC for Acinetobacter baumannii measured after 8 cycle passage to MIC for wild type Acinetobacter baumannii; assay type: functional
Acinetobacter baumannii [20] = experiment: Bactericidal activity against Acinetobacter baumannii after 24 hrs; assay type: functional
Staphylococcus aureus [21] = experiment: Antimicrobial activity against Staphylococcus aureus assessed as inhibition of microbial growth after 24 hrs; assay type: functional
In short: (§5)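 Broth microdilution against multidrug-resistant clinical ESKAPE isolates. Overnight cultures (TSB for Gram-positives, LB for Gram-negatives) diluted 1:1000 in fresh medium, compound in DMF (≤2.0% DMF) added at decreasing concentrations, 37°C.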

Enterococcus faecium [22] = experiment: Antimicrobial activity against Enterococcus faecium assessed as inhibition of microbial growth after 24 hrs; assay type: functional; in short: as §5
[23] = Selectivity index, ratio of IC50 for human A549 cells to MIC for Pseudomonas aeruginosa
A549 = experiment: Cytotoxicity against human A549 cells after 48 hrs by MTT assay; assay type: cell-based; conditions: A549, 48 h; in short: as §4
Acinetobacter baumannii [24] = experiment: Induction of spontaneous mutation in Acinetobacter baumannii at 2 to 10 MIC; assay type: functional, organism-based
[25] = Selectivity index, ratio of IC50 for human A549 cells to MIC for Enterobacter cloacae
Staphylococcus aureus [26] = experiment: Ratio of MIC for Staphylococcus aureus measured after 8 cycle passage to MIC for wild type Staphylococcus aureus; assay type: functional
Klebsiella pneumoniae [27] = experiment: Ratio of MIC for Klebsiella pneumoniae measured after 8 cycle passage to MIC for wild type Klebsiella pneumoniae; assay type: functional
Staphylococcus aureus [28] = experiment: Antimicrobial activity against Staphylococcus aureus assessed as inhibition of microbial growth at 45 uM after 24 hrs; assay type: functional, organism-based; in short: as §2
Enterobacter cloacae [29] = experiment: Antimicrobial activity against Enterobacter cloacae assessed as inhibition of microbial growth after 24 hrs; assay type: functional; in short: as §5
Klebsiella pneumoniae [30] = experiment: Antimicrobial activity against Klebsiella pneumoniae assessed as inhibition of microbial growth after 24 hrs; assay type: functional; in short: as §5
Enterococcus faecium [31] = experiment: Antimicrobial activity against Enterococcus faecium assessed as inhibition of microbial growth at 45 uM after 24 hrs; assay type: functional, organism-based; in short: as §2
[32] = Selectivity index, ratio of IC50 for human A549 cells to MIC for Acinetobacter baumannii
Staphylococcus aureus [33] = experiment: Induction of spontaneous mutation in Staphylococcus aureus at 2 to 10 MIC; assay type: functional, organism-based
Staphylococcus aureus [34] = experiment: Antibiofilm activity against Staphylococcus aureus incubated for 24 hrs followed by biofilm resuspension in PBS and measured after 24 hrs; assay type: functional; in short: as §1
Pseudomonas aeruginosa [35] = experiment: Antibiofilm activity against Pseudomonas aeruginosa incubated for 24 hrs followed by biofilm resuspension in PBS and measured after 24 hrs; assay type: functional; in short: as §1
Klebsiella pneumoniae [36] = experiment: Induction of spontaneous mutation in Klebsiella pneumoniae at 2 to 10 MIC; assay type: functional, organism-based
Staphylococcus aureus [37] = experiment: Effect on bacterial density of methicillin-resistant Staphylococcus aureus at MIC measured over 2 hrs period by time kill assay; assay type: functional, organism-based
Enterobacter cloacae [38] = experiment: Ratio of MIC for Enterobacter cloacae measured after 8 cycle passage to MIC for wild type Enterobacter cloacae; assay type: functional
Acinetobacter baumannii [39] = experiment: Antimicrobial activity against Acinetobacter baumannii assessed as inhibition of microbial growth after 24 hrs; assay type: functional; in short: as §5
Pseudomonas aeruginosa [40] = experiment: Antimicrobial activity against Pseudomonas aeruginosa assessed as inhibition of microbial growth after 24 hrs; assay type: functional; in short: as §5
Enterococcus faecium [41] = experiment: Induction of spontaneous mutation in Enterococcus faecium at 2 to 10 MIC; assay type: functional, organism-based
[42] = Cytotoxicity against human A549 cells assessed as cell viability recovery up to 125 uM after 48 hrs by MTT assay; assay type: cell-based; conditions: read-out: Activity; in short: as §4
Acinetobacter baumannii [43] = experiment: Antibiofilm activity against Acinetobacter baumannii incubated for 24 hrs followed by biofilm resuspension in PBS and measured after 24 hrs; assay type: functional; in short: as §1
Enterobacter cloacae [44] = experiment: Antimicrobial activity against Enterobacter cloacae assessed as inhibition of microbial growth at 45 uM after 24 hrs; assay type: functional, organism-based; in short: as §2
Enterococcus faecium [45] = experiment: Bactericidal activity against Enterococcus faecium after 24 hrs; assay type: functional
Pseudomonas aeruginosa [46] = experiment: Induction of spontaneous mutation in Pseudomonas aeruginosa at 2 to 10 MIC; assay type: functional, organism-based; conditions: 2 to 10 x MIC
Enterobacter cloacae [47] = experiment: Antibiofilm activity against Enterobacter cloacae incubated for 24 hrs followed by biofilm resuspension in PBS and measured after 24 hrs; assay type: functional; in short: as §1
Pseudomonas aeruginosa [48] = experiment: Bactericidal activity against Pseudomonas aeruginosa after 24 hrs; assay type: functional
Staphylococcus aureus [49] = experiment: Effect on bacterial density of methicillin-resistant Staphylococcus aureus at 200 uM measured over 2 hrs period by time kill assay; assay type: functional, organism-based
Staphylococcus aureus [50] = experiment: Bactericidal activity against methicillin-resistant Staphylococcus aureus assessed as cell survival recovery at 200 uM measured after drug wash out after 120 mins by time kill assay; assay type: functional; conditions: 2 h; in short: as §3

CCCCCCCN1C(=N)N(CCCC[C@H]2CNC(=N)N2CCC23C[C@H]4C[C@@H](C2)C[C@@H](C3)C4)C[C@@H]1CCCC
MBEC50 (Klebsiella pneumoniae [1]): 8.6 µM
Activity (Staphylococcus aureus [2]): Active
hemolysis at 0.25 h, 10 µM [3]: 0.34%
growth inhibition (GI) (Klebsiella pneumoniae [4]): Active
fold change (FC) (Staphylococcus aureus [5]): 2.5
viability at 48 h, 225 µM [6]: 35%
MBC90 (Staphylococcus aureus [7]): 2.9 µM (≈ 1.57 µg/mL)
Selectivity Index [8]: 88
Activity (Enterobacter cloacae [9]): inactive
Survival (Staphylococcus aureus [10]): 0.2%
growth inhibition (GI) (Pseudomonas aeruginosa [11]): Active
growth inhibition (GI) (Pseudomonas aeruginosa [12]): Active
growth inhibition (GI) (Acinetobacter baumannii [13]): Active
MBC90 (Klebsiella pneumoniae [14]): 2.6 µM (≈ 1.41 µg/mL)
MBEC50 (Enterococcus faecium [15]): 13 µM
Selectivity Index [16]: 88
MBC90 (Enterobacter cloacae [17]): 2.7 µM (≈ 1.46 µg/mL)
Selectivity Index [18]: 88
Ratio (Acinetobacter baumannii [19]): <=8
MBC90 (Acinetobacter baumannii [20]): 4.7 µM (≈ 2.54 µg/mL)
MIC (Staphylococcus aureus [21]): 1.7 µM
MIC (Enterococcus faecium [22]): 1.7 µM
Selectivity Index [23]: 88
IC50 (A549): 146 µM
Activity (Acinetobacter baumannii [24]): inactive
Selectivity Index [25]: 88
Ratio (Staphylococcus aureus [26]): 16
Ratio (Klebsiella pneumoniae [27]): <=8
growth inhibition (GI) (Staphylococcus aureus [28]): Active
MIC (Enterobacter cloacae [29]): 1.7 µM
MIC (Klebsiella pneumoniae [30]): 1.7 µM
growth inhibition (GI) (Enterococcus faecium [31]): Active
Selectivity Index [32]: 88
Activity (Staphylococcus aureus [33]): inactive
MBEC50 (Staphylococcus aureus [34]): 6.4 µM
MBEC50 (Pseudomonas aeruginosa [35]): 5 µM
Activity (Klebsiella pneumoniae [36]): inactive
Activity (Staphylococcus aureus [37]): inactive
Ratio (Enterobacter cloacae [38]): <=8
MIC (Acinetobacter baumannii [39]): 1.7 µM
MIC (Pseudomonas aeruginosa [40]): 1.7 µM
Activity (Enterococcus faecium [41]): inactive
viability at 48 h [42]: 53%
MBEC50 (Acinetobacter baumannii [43]): 24 µM
growth inhibition (GI) (Enterobacter cloacae [44]): Active
MBC90 (Enterococcus faecium [45]): 3.6 µM (≈ 1.95 µg/mL)
Activity (Pseudomonas aeruginosa [46]): inactive
MBEC50 (Enterobacter cloacae [47]): 15 µM
MBC90 (Pseudomonas aeruginosa [48]): 2.8 µM (≈ 1.51 µg/mL)

C[C@H]1c2cccc(O)c2C(=O)C2=C(O)[C@]3(O)C(=O)C(C(N)=O)=C(O)[C@@H](N(C)C)[C@@H]3[C@@H](O)[C@@H]21 [DOXYCYCLINE]
Activity (Staphylococcus aureus [49]): inactive
survival at 200 µM (Staphylococcus aureus [50]): 92%
